The text below walks through data of publication PMC10362183 (Heliyon, 2023).

Read-outs that look alike come from different tables or passages of the source.

Data set [1] has as its system human monocytes (U-937 ATCC CRL-1593.2). Nature of the data set: Cytotoxic activity, MTT assay on U-937 cells. Format: cell-based. The following applies: 72 h. In a few lines: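 Exponential-phase cells at 1 × 10^5 cells/mL in RPMI-1640 with 10% FBS. Test compound (200, 50, 12.5, 3.125 μg/mL) was added in PBS with 0.5% DMSO for 72 h at 37 °C, 5% CO2. MTT was then added for 3 h, the reaction stopped with isopropanol/SDS, and absorbance read at 570 nm. Viability was taken relative to untreated cells, with blank subtraction. LC50 was by probit linear regression. Triplicates, ≥2 independent experiments.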
A general note: Tetrazolium dyes change colour on reduction, which living cells bring about.

Data set [2] has as its system intracellular amastigotes of L. panamensis (MHOM/CO/87/UA140-EGFP strain). Nature of the data set: Antileishmanial activity on intracellular amastigotes, flow cytometry. Format: cell-based. In a few lines:
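U-937 cells (3 × 10^5 cells/mL, RPMI-1640, 0.1 μg/mL PMA) infected with stationary-phase EGFP-transfected promastigotes at 15:1 for 3 h at 34 °C, then washed. After 24 h, test compound was added at 50, 12.5, 3.125 and 0.78 μg/mL for 72 h at 37 °C, 5% CO2. Amphotericin B served as positive control. Detached cells were read by flow cytometry (488/525 nm, 10,000 events). EC50 was by probit from MFI relative to untreated wells. Triplicates, ≥2 independent experiments.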

Data set [3] relates to Trypanosoma cruzi (Tulahuen strain transfected with the β-galactosidase gene). Nature of the data set: Antitrypanosomal activity on intracellular amastigotes, β-galactosidase readout. The following applies: read-out: Trypanosomal CE50; intracellular amastigotes in U-937 cells, 72 h. The format is cell-based.
In data set [4] the test system is P. falciparum (3D7 strain). Description: Antiplasmodial activity, LDH assay. The format is cell-based.
Data set [5] is described as follows: Electrochemical measurements. Format: physicochemical. The following applies: cyclical cathodic and anodic currents, low potential range, ACN, TBAB 0.1 M. In a few lines:
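Cyclic voltammetry used a glassy carbon working electrode, Ag/AgCl reference and platinum counter electrode, in acetonitrile with 0.1 M TBAB as supporting electrolyte. The scan ran from −1.5 to 2.5 V at 150 mV/s. p-Quinone was run under the same conditions as experimental control.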

The mark [6] stands for this setting: read-out: Leishmanial CE50, intracellular amastigotes in U-937 cells, 72 h.
The mark [7] stands for this setting: read-out: Plasmodial CE50, 3D7 strain, 72 h.
Setting [8] is: Leishmania panamensis, U-937, 72 h, read-out: Leishmanial CE50.
[9] abbreviates: Plasmodium falciparum, 3D7, 72 h, read-out: Plasmodial CE50, 3D7 strain, 72 h.
Setting [10] is: Leishmania panamensis, read-out: Antileishmanial activity.

As for “3-(4-Chlorobenzyl)-4H-thiochromen-4-one 1,1-dioxide [Compound 14c]”, the “Cytotoxicity CL50” value in data set [1] amounted to 20.81 µM. The EC50 in data set [2] (read-out: Antileishmanial activity, Table 2, own compounds, repeats Table 1) was found to be 18.2 µM; in data set [2] (setting [6]), 18.2 µM; in data set [3], 129 µM; in data set [4] (setting [7]) it was 46.7 µM.

In the case of “6-Phenyl-4H-thiochromen-4-one 1,1-dioxide [Compound 21d]”, in data set [1], the “Cytotoxicity CL50” value stood at 276.03 µM. For the same molecule, the EC50 in data set [2] (setting [6]) is 691 µM; in data set [3] it was 260 µM; in data set [4] (setting [7]), 75.4 µM.

For the molecule “6-Phenyl-4H-thiochromen-4-one 1,1-dioxide [Compound 21e]”, the “Cytotoxicity CL50” value in data set [1] was determined as 254.35 µM. The EC50 in data set [2] (setting [6]) came to 74 µM; in data set [3] it was 735 µM; in data set [4] (setting [7]), 61.4 µM.

As to `O=C1C=CS(=O)(=O)c2ccccc21` [Compound 6a, 4H-Thiochromen-4-one 1,1-dioxide], the EC50 in data set [2] (setting [8]) came out at 137 µM; in data set [4] (setting [9]), 717 µM. Besides, the electrochemical behavior result in data set [5] is recorded as “unexpected capacitive behavior”.

Regarding `O=C1C=CS(=O)(=O)c2ccc(F)cc21` [Compound 6b, 6-Fluoro-4H-thiochromen-4-one 1,1-dioxide], the “Cytotoxicity CL50” value in data set [1] is 274.83 µM. Besides, the EC50 in data set [4] (setting [9]) turned out to be 111 µM.

On to `O=C1C=CS(=O)(=O)c2ccc(Cl)cc21` [Compound 6c, 6-Chloro-4H-thiochromen-4-one 1,1-dioxide], for which the “Cytotoxicity CL50” value in data set [1] came to 215.05 µM. In data set [4] (setting [9]), the EC50 is 89.9 µM.

Regarding `O=C1C=CS(=O)(=O)c2ccc(Br)cc21` [Compound 6d, 6-Bromo-4H-thiochromen-4-one 1,1-dioxide], the values for the EC50 in data set [2] (setting [8]) and in data set [4] (setting [9]) were 106 µM and 71.2 µM, respectively.

For `O=C1C=CS(=O)(=O)c2cc(Br)ccc21` [Compound 6e, 7-Bromo-4H-thiochromen-4-one 1,1-dioxide], the “Cytotoxicity CL50” value in data set [1] was determined as 252.48 µM. Besides, the EC50 in data set [4] (setting [9]) turned out to be 76.3 µM.

With `O=C1C=CS(=O)(=O)c2c(Br)cccc21` [Compound 6f, 8-Bromo-4H-thiochromen-4-one 1,1-dioxide], in data set [1], the “Cytotoxicity CL50” value stood at 318.45 µM. In addition, the EC50 in data set [2] (setting [8]) was 149 µM; in data set [4] (setting [9]) it was 82.8 µM.

Take `CC1=CC(=O)c2ccccc2S1(=O)=O` [Compound 11a, 2-Methyl-4H-thiochromen-4-one 1,1 dioxide]: in data set [1], the “Cytotoxicity CL50” value was 59.12 µM. Besides, the figures for the EC50 in data set [2] (setting [8]) and in data set [4] (setting [9]) were 35.6 µM and 140 µM, respectively.

For the molecule `O=C1C(Cc2ccccc2Cl)=CS(=O)(=O)c2ccccc21` [Compound 14a, 3-(2-Chlorobenzyl)-4H-thiochromen-4-one 1,1-dioxide], in data set [1], the “Cytotoxicity CL50” value is 83.61 µM. The figures for the EC50 in data set [2] (setting [8]) and in data set [4] (setting [9]) were 289 µM and 71.2 µM, respectively.

As for `O=C1C(Cc2ccc(Cl)cc2)=CS(=O)(=O)c2ccccc21` [Compound 14b, 3-(4-Chlorobenzyl)-4H-thiochromen-4-one 1,1-dioxide], the EC50 in data set [2] (setting [8]) turned out to be 63.6 µM; in data set [2] (setting [10]), 63.6 µM; in data set [4] (setting [9]) it was 50.6 µM.

As to `O=C1C(Cc2ccco2)=CS(=O)(=O)c2ccccc21` [Compound 17a, 3-(Furan-2-yl-methyl)-4H-thiochromen-4-one 1,1-dioxide], the EC50 in data set [2] (setting [8]) was 72.9 µM; in data set [2] (setting [10]), 72.9 µM; in data set [4] (setting [9]) it was 70.2 µM.

As to `O=C1C(Cc2cccs2)=CS(=O)(=O)c2ccccc21` [Compound 17b, 3-(Thiophen-2-yl-methyl)-4H-thiochromen-4-one 1,1-dioxide], in data set [1], the “Cytotoxicity CL50” value is 12.70 µM. In addition, the values for the EC50 in data set [2] (setting [8]), in data set [2] (setting [10]) and in data set [4] (setting [9]) were 16.5 µM, 16.5 µM and 99.3 µM, respectively.

In the case of `O=C1C=CS(=O)(=O)c2ccc(-c3cc(C(F)(F)F)cc(C(F)(F)F)c3)cc21` [Compound 21a, 6-(3,5-Bis(trifluoromethyl)phenyl) 4 H-thiochromen-4-one 1,1-dioxide], the “Cytotoxicity CL50” value in data set [1] was 83.61 µM. Moreover, the EC50 in data set [2] (setting [8]) is 289 µM; in data set [4] (setting [9]), 71.2 µM.

In the case of `O=C1C=CS(=O)(=O)c2cc(-c3cc(C(F)(F)F)cc(C(F)(F)F)c3)ccc21` [Compound 21b, 7-(3,5-Bis(trifluoromethyl)phenyl)-4H-thiochromen-4-one 1,1-dioxide], the “Cytotoxicity CL50” value in data set [1] came to 49.16 µM. Moreover, the EC50 turned out to be 102 µM in data set [2] (setting [8]) and 98.1 µM in data set [4] (setting [9]).

For the molecule `O=C1C=CS(=O)(=O)c2c1cccc2-c1cc(C(F)(F)F)cc(C(F)(F)F)c1` [Compound 21c, 8-(3,5-Bis(trifluoromethyl)phenyl)-4H-thiochromen-4-one 1,1-dioxide], the “Cytotoxicity CL50” value in data set [1] was determined as 23.20 µM. The EC50 in data set [2] (setting [8]) is 9.3 µM; in data set [2] (setting [10]), 9.3 µM; in data set [4] (setting [9]) it was 71.4 µM.
